In brackets after ≈: the same amount, converted by molar mass.

The values that follow come from PMC5482095 (Molecular Medicine Reports, 2017).

The test system of series [1] is BALB/c 3T3 cells. The experiment in a line: MTT cytotoxicity assay, 3T3 fibroblasts. The format is cell-based, murine. The note with it: for IC50: Mus musculus, BALB/c3T3, 240 h, read-out: IC50 3T3.
Series [2] has as its system mES-D3 cells. In words: MTT cytotoxicity assay, embryonic stem cells. The note with it: Mus musculus, Embryonic stem cell, 240 h, read-out: IC50 ES. The class given is cell-based, murine. Background: Tetrazolium assays rely on reduction of a dye to a coloured formazan, in cell work by metabolically active cells.
Series [3] concerns mES-D3 cells and BALB/c-3T3 cells. In words: Classification of embryotoxicity by the ECVAM prediction model. The note with it: prediction model from mean IC50 3T3, IC50 ES and ID50. On the set-up: species or system murine. A digest of the protocol: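 Class (non-, weak or strong embryotoxic) comes from the ECVAM linear discriminant prediction model using mean IC50 3T3, IC50 ES and ID50. ID50 setup: 1,000 mES cells per 20 µl hanging drop without LIF for 3 days, then suspension for 2 days, then 100 EBs/well on 0.1% gelatin for 5 days. Compound is present from day 0. On day 10, α/β-MHC expression is measured by RT-PCR against GAPDH, giving the 50%-suppression concentration (mean of three repeats).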

The conditions of series [4]: cited from earlier work.
For series [5], the system named is mice. The note with it: cited from earlier work.
The subject of series [6] is mouse preimplantation embryos. The note with it: in vivo; cited from earlier work.
The conditions of series [7]: toxicological studies; cited from earlier work.

With `O=c1[nH]cc(F)c(=O)[nH]1` [5-fluorouracil, reference compound], the IC50 in series [1] was determined as 0.244 ± 0.051 µg/mL (≈ 1.88 µM); in series [2], 0.08 ± 0.016 µg/mL (≈ 0.615 µM). In addition, the “Classification of the embryotoxicity” value in series [3] was “Strong”. Besides, the “Classification of the embryotoxicity according to the PM (in words)” value (“Classification … (in words)” below) in series [3] was “strong embryotoxicity”. Further, the “Known in vivo embryotoxic potential” value in series [4] is “strong embryotoxicity”.

Regarding `CC(C)c1cc2c(c(O)c1O)[C@@]1(C(=O)O)CCCC(C)(C)[C@@H]1CC2` [Carnosic acid], in series [1], the IC50 turned out to be 26.3 ± 3.86 µg/mL (≈ 79.1 µM). For the same compound, in series [2], the IC50 was determined as 5.77 ± 1.3 µg/mL (≈ 17.4 µM). For the same compound, the Oral lethal dose in series [5] is recorded as 7,100 mg/kg of body weight. In addition, in series [3], the “Classification of the embryotoxicity” value is “Weak” and the “Classification … (in words)” value is listed as “weak embryotoxicity”.

Regarding `CCCCCCCCOC(=O)c1ccccc1C(=O)OCCCCCCCC` [Dioctyl phthalate, dioctyl phthalate], in series [1], the IC50 was found to be 213 ± 28.2 µg/mL (≈ 547 µM). Further, the IC50 in series [2] turned out to be 124 ± 24.9 µg/mL (≈ 316 µM). In series [3], the “Classification of the embryotoxicity” value was “Weak” and the “Classification … (in words)” value is reported as “weak embryotoxicity”.

As for `C=CCc1ccc(O)c(OC)c1` [Eugenol, eugenol], the IC50 in series [1] was determined as 9.44 ± 2.85 µg/mL (≈ 57.5 µM). Further, in series [2], the IC50 turned out to be 1.93 ± 0.329 µg/mL (≈ 11.7 µM). Moreover, in series [6], the “Influence on development of preimplantation embryos” value was “may induce a significantly increased rate of cell death and affect the development of embryo”. In addition, in series [3], the “Classification of the embryotoxicity” value is “Strong” and the “Classification … (in words)” value is given as “strong embryotoxicity”.

`CC1(C)S[C@@H]2[C@H](NC(=O)Cc3ccccc3)C(=O)N2[C@H]1C(=O)O` [Penicillin G, penicillin G, reference compound]: in series [1], the IC50 worked out at 1160 ± 69.1 µg/mL (≈ 3470 µM). Besides, the half-inhibitory concentration (IC50) in series [2] worked out at 1570 ± 152 µg/mL (≈ 4690 µM). Moreover, in series [3], the “Classification of the embryotoxicity” value is “None” and the “Classification … (in words)” value was “non-embryotoxicity”.

Consider procyanidin, for which the “IC50 3T3” value in series [1] (BALB/c 3T3 cells, 10 days of culture, MTT, mean ± standard error of the mean of three experiments) turned out to be 12.100 ± 1.828 µg/mL. The Toxicity in vivo entry in series [7] is “nontoxic and does not cause any detrimental effects in vivo”. Also, in series [3], the “Classification of the embryotoxicity” value is “None” and the “Classification … (in words)” value was “non-embryotoxicity”.

As usually defined, the IC50 is the concentration that gives 50% inhibition.
